Experimental findings from ChEMBL document CHEMBL4261586, “Conjugation of a 5-nitrofuran-2-oyl moiety to aminoalkylimidazoles produces non-toxic nitrofurans that are efficacious in vitro and in vivo against multidrug-resistant Mycobacterium tuberculosis” (Eur J Med Chem, 2018) are described below.

Values after ≈ are worked out from the molar mass of the structure shown.

Data set [1] deals with Mycobacterium tuberculosis. Put plainly: Antimycobacterial activity against Mycobacterium tuberculosis H37Rv after 7 days by resazurin microtitre plate assay. It counts as functional. Particulars: 168 h. The gist of the method:
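REMA in Middlebrook 7H9 with OADC. Three-week culture vortexed with glass beads, adjusted to 1.0 McFarland (about 3×10⁸ bacteria/mL) and diluted 20-fold. Final concentrations 1.6–200 via 2-fold dilutions; growth control plus 1% ([…] diluted) control. 7 days at 35 °C, then 0.01% resazurin for 18 h; fluorescence ex 520/em 590 nm. MIC taken where fluorescence plateaued or matched the 1% control (t-test).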
Background: Resazurin is reduced to fluorescent resorufin, in cell work by metabolically active cells.

Another data set relates to Acinetobacter baumannii. Put plainly: Antibacterial activity against Acinetobacter baumannii assessed as diameter of inhibition zone measured after 18 hrs by Kirby-Bauer disk diffusion test. It counts as functional. In general terms: In agar diffusion tests the substance spreads into inoculated agar from a disc or well.
In the next data set the test system is Enterococcus faecium. Put plainly: Antibacterial activity against Enterococcus faecium assessed as diameter of inhibition zone after 18 hrs by Kirby-Bauer disk diffusion test. It counts as functional.
A further data set has as its system Klebsiella aerogenes. Put plainly: Antibacterial activity against Enterobacter aerogenes assessed as diameter of inhibition zone measured after 18 hrs by Kirby-Bauer disk diffusion test. It counts as functional.
The test system of the next data set is Klebsiella pneumoniae. The data set is described as follows: Antibacterial activity against Klebsiella pneumoniae assessed as diameter of inhibition zone measured after 18 hrs by Kirby-Bauer disk diffusion test. It counts as functional.
Another data set has as its system Staphylococcus aureus. The data set is described as follows: Antibacterial activity against Staphylococcus aureus assessed as diameter of inhibition zone after 18 hrs by Kirby-Bauer disk diffusion test. It counts as functional.
The test system of data set [2] is Mycobacterium tuberculosis. Put plainly: Antitubercular activity against Mycobacterium tuberculosis H37Rv infected in C57BL/6 mouse assessed as lung mass index at 20 mg/kg, po administered via gavage over 42 days (excluding weekends) (reference value: 2.28 +/- 0.1). It counts as functional.
Data set [3] concerns Mycobacterium tuberculosis. Put plainly: Antitubercular activity against Mycobacterium tuberculosis H37Rv infected in C57BL/6 mouse assessed as tubercular foci index at 20 mg/kg, po administered via gavage over 42 days (excluding weekends) (reference value: 23.6 +/- 0.09). The class given is functional.
For data set [4], the system named is Mycobacterium tuberculosis. Put plainly: Antitubercular activity against Mycobacterium tuberculosis H37Rv infected in C57BL/6 mouse assessed as colony forming units per lung mass unit at 20 mg/kg, po administered via gavage over 42 days (excluding weekends) (reference value: 169.1 +/- 11.83 x 10^3). The class given is functional.
The test system of data set [5] is Mus musculus. Put plainly: Toxicity in C57BL6 mouse assessed as spleen mass quotient at 700 to 1100 mg/kg, po measured after 14 days relative to total body weight. The class given is organism-based. Particulars: in vivo, 336 h. The procedure, abridged: (§1)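 Male C57BL6 mice (19.0–22.0 g), quarantined 14 days, 6 per dose group. Single oral gavage of Tween-80 suspension in water at 700–1100 mg/kg in 100 mg/kg steps; controls (7 mice) received 0.01% Tween-80. Lethality, time to death and clinical signs recorded daily for 14 days, then cervical dislocation and necropsy; heart, lung, liver, spleen and left kidney weights expressed relative to body weight. LD50 calculated by formula from dead/total counts.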

In data set [6] the test system is Mus musculus. Put plainly: (§2) Toxicity in po dosed C57BL6 mouse assessed as lethality measured daily over 14 days of treatment. The class given is organism-based. Particulars: mouse, in vivo, 336 h. The gist of the method:
as §1

A short description of data set [7]: as §2. The class given is organism-based. The conditions noted are these: C57BL6, mouse, in vivo. The procedure, abridged: as §1
In data set [8] the test system is Mus musculus. The data set is described as follows: Toxicity in C57BL6 mouse assessed as brain mass quotient at 700 to 1100 mg/kg, po measured after 14 days relative to total body weight. The class given is organism-based. The conditions noted are these: in vivo, 336 h.
Data set [9] has as its system Mus musculus. The data set is described as follows: Toxicity in C57BL6 mouse assessed as lethality at 700 mg/kg, po measured daily over 14 days of treatment. The class given is organism-based. Particulars: in vivo, 336 h. The gist of the method: as §1
The subject of data set [10] is Mus musculus. Put plainly: Toxicity in C57BL6 mouse assessed as heart mass quotient at 700 to 1100 mg/kg, po measured after 14 days relative to total body weight. The class given is organism-based. Particulars: in vivo, 336 h. The gist of the method: as §1
Data set [11] has as its system Mus musculus. Put plainly: Toxicity in C57BL6 mouse assessed as body mass at 700 to 1100 mg/kg, po measured after 14 days (reference value: 22.9 +/- 0.32 g). The class given is organism-based. The conditions noted are these: in vivo, 336 h. The procedure, abridged:
as §1

For data set [12], the system named is Mus musculus. Put plainly: Toxicity in C57BL6 mouse assessed as liver mass quotient at 700 to 1100 mg/kg, po measured after 14 days relative to total body weight. The class given is organism-based. The conditions noted are these: in vivo, 336 h. The procedure, abridged:
as §1

In data set [13] the test system is Mus musculus. The data set is described as follows: Toxicity in C57BL6 mouse assessed as lung mass quotient at 700 to 1100 mg/kg, po measured after 14 days relative to total body weight. It counts as organism-based. Particulars: in vivo, 336 h. The gist of the method: as §1
Data set [14] deals with Mus musculus. The data set is described as follows: Toxicity in C57BL6 mouse assessed as left kidney mass quotient at 700 to 1100 mg/kg, po measured after 14 days relative to total body weight. It counts as organism-based. The conditions noted are these: in vivo, 336 h. The gist of the method:
as §1

In another data set the test system is Pseudomonas aeruginosa. The data set is described as follows: Antibacterial activity against Pseudomonas aeruginosa assessed as diameter of inhibition zone measured after 18 hrs by Kirby-Bauer disk diffusion test. The class given is functional.
The subject of data set [15] is Mus musculus. The data set is described as follows: Toxicity in C57BL6 mouse assessed as lethality at 1100 mg/kg, po measured daily over 14 days of treatment. It counts as organism-based. The conditions noted are these: in vivo, 336 h. The gist of the method:
as §1

Regarding `Cc1cnc(-c2ccccc2)n1CC1CCN(C(=O)c2ccc([N+](=O)[O-])o2)C1` (configuration not stated), the MIC (usually the least concentration at which growth counts as inhibited) in [1] amounted to 6.2 µg/mL (≈ 16.3 µM).

Regarding `O=C(O)c1cn(C2CC2)c2cc(N3CCNCC3)c(F)cc2c1=O` [CIPROFLOXACIN], the “diameter of the inhibition zone (DIZ)” value with Acinetobacter baumannii amounted to 31 mm; with Enterococcus faecium, 25 mm; in the data set on Klebsiella aerogenes it was 26 mm; in the data set on Klebsiella pneumoniae, 26 mm; in the data set on Staphylococcus aureus, 27 mm.

`Cc1cnc(CC2CCN(C(=O)c3ccc([N+](=O)[O-])o3)C2)n1CC1CC1` (configuration not stated) showed an MIC in data set [1] of 6.2 µg/mL (≈ 17.3 µM).

For `Cc1cnc(CCNC(=O)c2ccc([N+](=O)[O-])o2)n1C1CCC1`, in data set [1], it took 6.2 µg/mL (≈ 19.5 µM) to inhibit growth (MIC).

The compound `Cc1cnc(Cc2ccccc2)n1CCNC(=O)c1ccc([N+](=O)[O-])o1` came in with an MIC in data set [1] of 50 µg/mL (≈ 141 µM).

In data set [1], `COCCn1c(C)cnc1CC1CCN(C(=O)c2ccc([N+](=O)[O-])o2)CC1` displayed a minimum inhibitory concentration (MIC) greater than 100 µg/mL.

On to `Cc1cnc(-c2cccnc2)n1CCC1CCN(C(=O)c2ccc([N+](=O)[O-])o2)CC1`, for which the minimum inhibitory concentration (MIC) in data set [1] worked out at 100 µg/mL (≈ 244 µM).

In [1], `Cc1cnc(C)n1C1CCN(C(=O)c2ccc([N+](=O)[O-])o2)C1` (configuration not stated) returned an MIC of 3.1 µg/mL (≈ 10.2 µM).

In the case of `Cc1cnc(C)n1C1CCN(C(=O)c2ccc([N+](=O)[O-])o2)CC1`, the minimum inhibitory concentration (MIC) in [1] was greater than 100 µg/mL.

Take `CC[C@@H](CO)NCCN[C@@H](CC)CO` [ETHAMBUTOL]: the Activity_index is 1.61 in [2] and 2.65 in [3]. Besides, in [4], the Activity was found to be 85.32 ×10³ CFU.

In [1], `Cc1cnc(C)n1C1CCCN(C(=O)c2ccc([N+](=O)[O-])o2)C1` (configuration not stated) returned an MIC of 100 µg/mL (≈ 314 µM).

As to `Cc1cnc(C2CCCO2)n1CC1CCN(C(=O)c2ccc([N+](=O)[O-])o2)CC1` (configuration not stated), the minimum inhibitory concentration (MIC) in data set [1] came to 50 µg/mL (≈ 129 µM).

Turning to `Cc1cnc(CCNC(=O)c2ccc([N+](=O)[O-])o2)n1C1CCCCCCC1`, in data set [1], the minimum inhibitory concentration (MIC) worked out at 25 µg/mL (≈ 66.8 µM).

As for `CCCn1c(C)cnc1C1CN(C(=O)c2ccc([N+](=O)[O-])o2)C1`, the “fold change (FC)” value with Mus musculus [5] is reported as 0.23; in the data set on Mus musculus [8] it was 1.11; in the data set with Mus musculus [10], 0.34; with Mus musculus [12], 4.49; in the data set on Mus musculus [13], 0.48; in the data set on Mus musculus [14] it was 0.39. The compound further gave an MIC in [1] of 1.6 µg/mL (≈ 5.03 µM). The “diameter of the inhibition zone (DIZ)” value in the data set with Acinetobacter baumannii is given as 25 mm; in the data set on Enterococcus faecium, 0 mm; with Klebsiella aerogenes, 19 mm; in the data set on Klebsiella pneumoniae it was 0 mm; with Pseudomonas aeruginosa, 0 mm; with Staphylococcus aureus, 15 mm. Moreover, the Activity_index in data set [2] was 1.62; in [3], 2.7. Also, the LD16 in the data set on Mus musculus [6] was 287.5 mg/kg. For the same compound, the LD84 with Mus musculus [6] was determined as 1037.5 mg/kg. The LD100 with Mus musculus [6] came out at 1100 mg/kg. The LD50 (in general, the dose at which mortality reaches 50%) at 336 h in data set [7] came to 900 mg/kg. Also, the Activity result in the data set with Mus musculus [9] is reported as “Non-Toxic”; in the data set with Mus musculus [11], 22.32 g; in data set [4] it was 85.9 ×10³ CFU; with Mus musculus [15] it was “Toxic”.
